Measurements published in ChEMBL document CHEMBL4311980, “Discovery of 2-isoxazol-3-yl-acetamide analogues as heat shock protein 90 (HSP90) inhibitors with significant anti-HIV activity” (Eur J Med Chem, 2019).
Activity calls are given as the source filed them. The rule behind the calls is not given here.

Assays:
[1] = test system: Human immunodeficiency virus 1; experiment: Antiviral activity against HIV-1 NL4-3 infected in human U937 cells assessed as suppression of viral replication by measuring reduction in p24 level measured at 72 hrs post-infection by ELISA; format: functional, organism-based; settings: Human immunodeficiency virus 1, U-937, 72 h
In short: (§1)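 Cells were incubated with 0.5 MOI virus in the presence of polybrene at 37 °C for 4 h with intermittent mixing, then washed and plated in complete RPMI-1640. Compound added at different concentrations, with untreated and DMSO controls. PBMC were PHA-activated. Supernatant p24 measured by capture ELISA (A450) at 72 h. % inhibition calculated relative to untreated cells.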

[2] = Cytotoxicity against human CEM-GFP cells assessed as reduction in cell viability after 48 hrs by MTT assay; format: cell-based
In short: (§2)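 Cells were seeded at 25,000/well in complete medium with compound at different concentrations, with untreated and DMSO controls, and incubated 48 h. MTT (5 mg/mL stock) was added for 4 h at 37 °C in the dark. Formazan was dissolved in isopropanol and A570 read. CC50 and highest non-cytotoxic concentration were derived from this assay.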

[3] = Cytotoxicity against human PBMC assessed as reduction in cell viability after 48 hrs by MTT assay; format: cell-based; in short: as §2
[4] = Ratio of therapeutic index for compound to therapeutic index of AZT
[5] = test system: Human immunodeficiency virus 1; experiment: Antiviral activity against 0.01 to 0 1 MOI HIV-1 NL4-3 infected in human CEM-GFP cells assessed as suppression of viral replication by measuring reduction in p24 level at 1 uM measured at 72 hrs post-infection by ELISA; format: functional, organism-based
In short: (§3)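 Cells infected with HIV-1 NL4-3 at MOI 0.01, 0.1 or 1 in the presence of polybrene at 37 °C for 4 h. Cells then washed in serum-free RPMI-1640 and plated in complete RPMI-1640 with compound at its highest non-cytotoxic concentration. Untreated and DMSO controls. Supernatant p24 measured by antigen-capture ELISA (A450) at 72 h post-infection. % inhibition = (untreated − treated p24)/untreated p24 × 100.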

[6] = test system: Human immunodeficiency virus 1; experiment: Antiviral activity against R5X4 tropic HIV-1 subtype-B 89.6 infected in human CEM-GFP cells assessed as suppression of viral replication by measuring reduction in p24 level measured at 72 hrs post-infection by ELISA; format: functional, organism-based; settings: M:B_89.6; in short: as §1
[7] = test system: Human immunodeficiency virus 1; experiment: Antiviral activity against HIV-1 NL4-3 infected in human Jurkat J6 cells assessed as suppression of viral replication by measuring reduction in p24 level measured at 72 hrs post-infection by ELISA; format: functional, organism-based; settings: Human immunodeficiency virus 1, Jurkat; in short: as §1
[8] = Therapeutic index, ratio of CC50 for human CEM-GFP cells to IC50 for antiviral activity against HIV-1 NL4-3 infected in human CEM-GFP cells; format: toxicity, cell-based; settings: read-out: Ratio CC50/IC50
In short: (§4)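 IC50 was determined from p24 ELISA 72 h after 0.5 MOI HIV-1 NL4-3 infection with compound at different concentrations. Therapeutic index = CC50/IC50.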

[9] = Cytotoxicity against human U937 cells assessed as reduction in cell viability after 48 hrs by MTT assay; format: cell-based, U-937; in short: as §2
[10] = test system: Human immunodeficiency virus 1; experiment: Antiviral activity against 0.01 to 0 1 MOI HIV-1 NL4-3 infected in human PBMC assessed as suppression of viral replication by measuring reduction in p24 level at 1 uM measured at 72 hrs post-infection by ELISA; format: functional, organism-based; in short: as §3
[11] = target: Heat shock protein HSP90 (Homo sapiens) (UniProt P07900+P08238); experiment: Inhibition of HSP90 (unknown origin) expressed in HEK-293T cells assessed as reduction in Tat-mediated transactivation at 1 uM measured at 48 hrs post-transfection by LTR-driven luciferase reporter gene assay; format: cell-based
In short: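 HEK-293T cells were co-transfected with p-LTR-Luc and Tat using PEI in the presence or absence of compound. At 48 h post-transfection, cells were harvested and luminescence and fluorescence were measured.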

[12] = Cytotoxicity against human Jurkat J6 cells assessed as reduction in cell viability after 48 hrs by MTT assay; format: cell-based; in short: as §2
[13] = test system: Human immunodeficiency virus 1; experiment: Antiviral activity against HIV-1 NL4-3 infected in human CEM-GFP cells assessed as suppression of viral replication by measuring reduction in p24 level measured at 72 hrs post-infection by ELISA; format: functional, organism-based; settings: Human immunodeficiency virus 1, NL4-3, CEM-GFP; in short: as §1
[14] = test system: Human immunodeficiency virus 1; experiment: Antiviral activity against HIV-1 NL4-3 infected in human TZM-bl cells assessed as reduction in viral replication at 1000 nM measured at 48 hrs post-infection by steady-glo reporter gene assay relative to control; format: functional; settings: Human immunodeficiency virus 1, NL4-3, TZM-bl
In short: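 TZM-bl cells (0.15×10^6/well) were infected with 0.5 MOI HIV-1 NL4-3 12 h after seeding and treated at the highest non-cytotoxic concentration, which was set by MTT assay. At 48 h post-infection, cells were lysed and mixed 1:1 with Steady-Glo substrate, and luminescence was read.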

[15] = target: Protease (Human immunodeficiency virus 1) (UniProt Q9YQ12); experiment: Inhibition of HIV-1 protease at 1 uM using synthetic peptide as substrate after 15 mins by fluorimetric based assay
Chain of Protease (Human immunodeficiency virus 1) (Q9YQ12 as listed by the source): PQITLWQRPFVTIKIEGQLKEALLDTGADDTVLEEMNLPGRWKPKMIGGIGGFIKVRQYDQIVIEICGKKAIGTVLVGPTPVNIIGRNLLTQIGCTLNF
In short: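 Cell-free fluorometric protease kit. HIV-1 protease was diluted in reaction buffer and loaded at 10 nmol/well with or without compound. Indinavir served as positive control, with untreated and DMSO controls. Fluorescence (Ex/Em 330/450 nm) was read 15 min after addition. n = 3.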

[16] = test system: HIV-1 M:B; experiment: Antiviral activity against X4 tropic HIV-1 subtype-B 3B infected in human PBMC assessed as suppression of viral replication by measuring reduction in p24 level measured at 72 hrs post-infection by ELISA; format: functional; in short: as §1
[17] = test system: HIV-1 M:B; experiment: Antiviral activity against R5 tropic HIV-1 subtype-B ADA infected in human CEM-GFP cells assessed as suppression of viral replication by measuring reduction in p24 level measured at 72 hrs post-infection by ELISA; format: functional, cell-based; in short: as §1
[18] = Therapeutic index, ratio of CC50 for human U937 cells to IC50 for antiviral activity against HIV-1 NL4-3 infected in human U937 cells; format: toxicity, cell-based; settings: read-out: Ratio CC50/IC50; in short: as §4
[19] = test system: Human immunodeficiency virus 1; experiment: Antiviral activity against HIV-1 NL4-3 infected in human PBMC assessed as suppression of viral replication by measuring reduction in p24 level measured at 72 hrs post-infection by ELISA; format: functional, organism-based; settings: Human immunodeficiency virus 1, 72 h; in short: as §1
[20] = test system: HIV-1 M:B; experiment: Antiviral activity against X4 tropic HIV-1 subtype-B 3B infected in human CEM-GFP cells assessed as suppression of viral replication by measuring reduction in p24 level measured at 72 hrs post-infection by ELISA; format: functional, cell-based; in short: as §1
[21] = Therapeutic index, ratio of CC50 for human PBMC to IC50 for antiviral activity against HIV-1 NL4-3 infected in human PBMC; format: toxicity; settings: read-out: Ratio CC50/IC50; in short: as §4
[22] = Ratio of therapeutic index for compound to therapeutic index of AUY922
[23] = test system: Human immunodeficiency virus 1; experiment: Antiviral activity against HIV-1 NL4-3 infected in CEM-GFP cells assessed as reduction in HSP90 expression measured at 72 hrs post-infection by immunoblotting analysis; format: functional, organism-based
In short: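 CEM-GFP cells were infected with 0.5 MOI HIV-1 NL4-3 with or without compound, with DMSO as vehicle control. At 72 h post-infection, HSP90 protein was measured by immunoblotting and quantified by densitometry.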

[24] = test system: Human immunodeficiency virus 1; experiment: Antiviral activity against HIV-1 subtype C isolate indeiC infected in human PBMC cells assessed as suppression of viral replication by measuring reduction in p24 level measured at 72 hrs post-infection by ELISA; format: functional, organism-based; in short: as §1
[25] = test system: HIV-1 M:B; experiment: Antiviral activity against R5 tropic HIV-1 subtype-B ADA infected in human PBMC assessed as suppression of viral replication by measuring reduction in p24 level measured at 72 hrs post-infection by ELISA; format: functional; in short: as §1
[26] = Cytotoxicity against human TZM-bl cells assessed as maximum non-cytotoxic concentration after 48 hrs by MTT assay; format: cell-based; settings: read-out: MNCC; in short: as §2
[27] = test system: Human immunodeficiency virus 1; experiment: Antiviral activity against R5X4 tropic HIV-1 subtype-B 89.6 infected in human PBMC assessed as suppression of viral replication by measuring reduction in p24 level measured at 72 hrs post-infection by ELISA; format: functional, organism-based; settings: M:B_89.6; in short: as §1
[28] = target: Human immunodeficiency virus type 1 reverse transcriptase (Human immunodeficiency virus 1) (UniProt Q72547); experiment: Inhibition of HIV-1 reverse transcriptase RNA-dependent DNA polymerase activity assessed as reduction in biotin-dUTP incorporation at 1 uM using poly(A)/oligo (dT)15 as template/primer by ELISA
In short: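 RNA-dependent DNA polymerase activity of HIV-1 RT was tested with a colorimetric reverse transcriptase kit. Nevirapine served as positive control, with untreated and DMSO vehicle wells. Compound was tested at its highest non-cytotoxic concentration. n = 3.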

[29] = Therapeutic index, ratio of CC50 for human Jurkat J6 cells to IC50 for antiviral activity against HIV-1 NL4-3 infected in human Jurkat J6 cells; format: toxicity, cell-based; settings: read-out: Ratio CC50/IC50; in short: as §4
[30] = test system: Human immunodeficiency virus 1; experiment: Antiviral activity against HIV-1 subtype C isolate indeiC infected in human CEM-GFP cells assessed as suppression of viral replication by measuring reduction in p24 level measured at 72 hrs post-infection by ELISA; format: functional, organism-based; in short: as §1

In the case of `CC(C)NC(=O)Cc1cc(-c2ccccc2)on1`, the IC50 [1] is reported as 0.053 µM, the CC50 at 48 h [2] is reported as 65.6 µM and the CC50 at 48 h [3] is reported as 67.9 µM. The Ratio [4] was 1.5, the inhibition [5] was “Active” and the inhibition [6] was “Active”. For the same molecule, the IC50 [7] was 0.0527 µM, the selectivity ratio [8] was 1660 and the CC50 at 48 h [9] was 56.6 µM. For the same molecule, the inhibition [10] was “Active”, the inhibition [11] was “Active” and the CC50 at 48 h [12] was 60.3 µM. For the same molecule, the IC50 [13] was 0.0395 µM, the inhibition at 1 µM [14] was 85% and the inhibition [15] was “inactive”. The inhibition [16] was “Active”, the inhibition [17] was “Active” and the selectivity ratio [18] was 1070. The IC50 [19] was 0.0562 µM, the inhibition [20] was “Active” and the selectivity ratio [21] was 1210. The Ratio [22] was 3.5, the Activity [23] was “Active” and the inhibition [24] was “Active”. The inhibition [25] was “Active”, the MNTC at 48 h [26] was 1000 nM and the inhibition [27] was “Active”. The inhibition [28] was “inactive”, the selectivity ratio [29] was 1140 and the inhibition [30] was “Active”.
